Data published in ChEMBL document CHEMBL2390869, “Evolution of novel tricyclic CRTh2 receptor antagonists from a (E)-2-cyano-3-(1H-indol-3-yl)acrylamide scaffold” (Bioorg Med Chem Lett, 2013).

Target: T1, Prostaglandin D2 receptor 2 (Homo sapiens, UniProt Q9Y5Y4)
T1 sequence (Q9Y5Y4 whole entry): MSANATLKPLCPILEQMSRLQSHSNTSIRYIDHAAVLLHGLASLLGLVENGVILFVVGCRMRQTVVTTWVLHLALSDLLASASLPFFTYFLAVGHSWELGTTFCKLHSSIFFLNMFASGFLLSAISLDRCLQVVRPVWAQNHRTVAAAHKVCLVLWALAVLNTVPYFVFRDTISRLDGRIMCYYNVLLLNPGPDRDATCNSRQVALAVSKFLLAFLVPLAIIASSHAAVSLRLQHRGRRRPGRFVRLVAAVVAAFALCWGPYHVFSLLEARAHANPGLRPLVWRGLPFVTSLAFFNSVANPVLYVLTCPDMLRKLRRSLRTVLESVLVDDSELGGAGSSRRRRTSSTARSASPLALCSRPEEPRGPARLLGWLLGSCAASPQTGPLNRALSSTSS
Experiment: Displacement of [3H]PGD2 from human CRTh2 receptor
Outline: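 Human CRTh2 binding assay run in assay buffer. IC50 reported as the mean of at least three experiments.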

| SMILES | IC50 [nM] |
| --- | --- |
| Cc1cccc2c(/C=C(\C#N)C(=O)N(C)c3ccccc3)cn(CC(=O)O)c12 | 140 |
| CC(=O)N1CCc2c(c3ccccc3n2CC(=O)O)C1 | 1600 |
| N#C/C(=C\c1cn(CC(=O)O)c2ccccc12)C(=O)Nc1ccccc1 | 430 |
| C/C(=C(/C#N)C(=O)Nc1ccccc1)c1cn(CC(=O)O)c2ccccc12 | 510 |
| N#C/C(=C\c1cn(CC(=O)O)c2ccccc12)C(=O)N1CCc2ccccc21 | 60 |
| O=C(O)Cn1c2c(c3ccccc31)CC(C(=O)Nc1ccccc1)CC2 (racemic) | 145 |
| CN(C(=O)/C(C#N)=C/c1cn(CC(=O)O)c2cc(Cl)ccc12)c1ccccc1 | 290 |
| N#C/C(=C\c1cn(CCC(=O)O)c2ccccc12)C(=O)Nc1ccccc1 | 5900 |
| CN(C(=O)/C(C#N)=C/c1cn(CC(=O)O)c2c(Cl)cccc12)c1ccccc1 | 50 |
| CN(C(=O)/C(C#N)=C/c1cn(CC(=O)O)c2cc(F)ccc12)c1ccccc1 | 45 |

Stronger by IC50, values ahead:

| IC50 [nM] | SMILES |
| --- | --- |
| 30 | N#C/C(=C\c1cn(CC(=O)O)c2ccccc12)C(=O)N(c1ccccc1)C1CCCCC1 |
| 15 | CN(C(=O)/C(C#N)=C/c1cn(CC(=O)O)c2ccccc12)c1ccccc1 |
| 10 | N#C/C(=C\c1cn(CC(=O)O)c2ccccc12)C(=O)N(CCc1ccccc1)c1ccccc1 |
| 10 | CN(C(=O)/C(C#N)=C/c1cn(CC(=O)O)c2ccc(F)cc12)c1ccccc1 |
| 7 | N#C/C(=C\c1cn(CC(=O)O)c2ccccc12)C(=O)N1Cc2ccccc2Cc2ccccc21 |
| 7 | CN(C(=O)/C(C#N)=C/c1cn(CC(=O)O)c2ccc(Cl)cc12)c1ccccc1 |
